Results on 22 compounds are retold here after ChEMBL document CHEMBL4229371, “Discovery of [1,2,4]triazolo[3,4-b][1,3,4]thiadiazole derivatives as novel, potent and selective c-Met kinase inhibitors: Synthesis, SAR study, and biological activity” (Eur J Med Chem, 2018).

Some results are limits rather than exact numbers.

Assay [1] addresses Hepatocyte growth factor receptor (Homo sapiens, UniProt P08581). Put plainly: Inhibition of GST-tagged human c-MET preincubated for 20 mins followed by [33P]-ATP addition and measured after 2 hrs by Hot-Spot kinase assay.
Assay [2] relates to SNU-5. Put plainly: Antiproliferative activity against human SNU5 cells at 5 uM after 72 hrs by Cell Titer-Glo assay. The assay is classed as functional. The essentials: (§1)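 Cell Titer-Glo viability assay. Exponentially growing cells were plated at 4000 per well in RPMI-1640 with 10% FPS and incubated 12 h at 37 °C in 5% CO2. Compound was then added at the indicated final concentrations and cells were held 72 h at 37 °C in 5% CO2. CTG reagent was applied for 10 min at room temperature. Inhibition % = (1 − Vsample/Vvehicle control) × 100.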

Assay [3] deals with MKN-45. Put plainly: Antiproliferative activity against human MKN45 cells at 5 uM after 72 hrs by Cell Titer-Glo assay. Format: functional. Summed up: as §1
On the technique in general: In ATP-based viability assays light output follows the ATP content of the culture.

Assay [4] concerns EBC-1. In words: Antiproliferative activity against human EBC1 cells at 5 uM after 72 hrs by Cell Titer-Glo assay. Format: functional. Summed up:
as §1

In assay [5] the test system is MKN-45. In words: Antiproliferative activity against human MKN45 cells at 1 uM after 72 hrs by Cell Titer-Glo assay. The assay is classed as functional. The essentials: as §1
The test system of assay [6] is EBC-1. In words: Antiproliferative activity against human EBC1 cells at 1 uM after 72 hrs by Cell Titer-Glo assay. The assay is classed as functional. The essentials:
as §1

Assay [7] has as its system EBC-1. In words: Antiproliferative activity against human EBC1 cells after 72 hrs by Cell Titer-Glo assay. Format: functional, cell-based. Conditions: EBC-1, 72 h. Summed up: as §1

What is called IC50 is the concentration needed to halve the response being measured. A lower IC50 goes with higher potency.

Sequence of Hepatocyte growth factor receptor (P08581 whole entry): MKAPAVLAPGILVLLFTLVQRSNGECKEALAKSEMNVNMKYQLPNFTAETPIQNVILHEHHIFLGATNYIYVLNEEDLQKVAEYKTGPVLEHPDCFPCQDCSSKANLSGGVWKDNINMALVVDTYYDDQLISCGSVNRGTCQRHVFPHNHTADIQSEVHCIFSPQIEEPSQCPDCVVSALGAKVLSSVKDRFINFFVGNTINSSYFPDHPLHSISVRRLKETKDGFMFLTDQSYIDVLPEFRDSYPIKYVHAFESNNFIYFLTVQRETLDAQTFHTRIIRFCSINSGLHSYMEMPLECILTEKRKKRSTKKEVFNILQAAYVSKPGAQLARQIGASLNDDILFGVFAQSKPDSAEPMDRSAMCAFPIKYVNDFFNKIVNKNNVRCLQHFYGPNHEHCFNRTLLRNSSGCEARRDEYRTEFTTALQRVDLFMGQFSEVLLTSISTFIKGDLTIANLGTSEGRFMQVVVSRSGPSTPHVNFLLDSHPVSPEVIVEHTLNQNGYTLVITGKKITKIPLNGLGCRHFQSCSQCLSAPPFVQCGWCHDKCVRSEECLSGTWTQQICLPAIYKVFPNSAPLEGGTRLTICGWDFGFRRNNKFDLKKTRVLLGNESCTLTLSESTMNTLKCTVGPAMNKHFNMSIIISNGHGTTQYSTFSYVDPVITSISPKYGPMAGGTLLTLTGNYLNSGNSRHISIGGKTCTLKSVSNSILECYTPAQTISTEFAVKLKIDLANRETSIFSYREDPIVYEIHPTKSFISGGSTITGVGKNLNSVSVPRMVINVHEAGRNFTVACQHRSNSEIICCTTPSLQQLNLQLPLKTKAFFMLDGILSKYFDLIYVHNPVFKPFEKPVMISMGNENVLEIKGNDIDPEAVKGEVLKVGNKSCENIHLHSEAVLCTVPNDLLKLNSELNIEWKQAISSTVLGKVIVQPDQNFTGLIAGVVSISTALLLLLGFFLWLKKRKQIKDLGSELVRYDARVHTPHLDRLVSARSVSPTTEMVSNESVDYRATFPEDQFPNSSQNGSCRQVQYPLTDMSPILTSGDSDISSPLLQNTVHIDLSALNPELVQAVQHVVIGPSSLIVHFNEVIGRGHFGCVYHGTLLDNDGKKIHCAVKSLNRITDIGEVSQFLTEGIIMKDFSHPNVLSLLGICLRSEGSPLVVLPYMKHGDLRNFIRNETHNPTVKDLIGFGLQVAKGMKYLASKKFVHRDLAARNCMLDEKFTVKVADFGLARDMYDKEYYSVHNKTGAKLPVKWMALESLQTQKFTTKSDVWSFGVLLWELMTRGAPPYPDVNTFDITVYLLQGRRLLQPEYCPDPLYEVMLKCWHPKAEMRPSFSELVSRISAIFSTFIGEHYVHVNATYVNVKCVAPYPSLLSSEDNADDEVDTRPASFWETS

Regarding `COc1ccc(Cc2nnc3sc(-c4cc5ccccc5[nH]4)nn23)cc1`, the IC50 in assay [1] worked out at 79.3 nM; in assay [7], 107 nM. For the same compound, the Activity in assay [2] came to 70.2%; in assay [3] it was 76.3%; in assay [4], 87.3%; in assay [5] it was 78.1%; in assay [6], 86.5%.
For `COc1cccc(-c2nn3c(COc4ccnc5cc(OC)ccc45)nnc3s2)c1`, the Activity in assay [2] was found to be 65.7%; in assay [3], 66.6%; in assay [4], 85.4%; in assay [5] it was 37.8%; in assay [6], 91.5%. The IC50 in assay [7] came to 472 nM.
As to `COc1ccc2c(OCc3nnc4sc(-c5cc(F)c(F)c(F)c5)nn34)ccnc2c1`, the Activity in assay [2] is on record as 44.7%; in assay [3], 29.8%; in assay [4], 84.5%; in assay [6] it was 89.3%. In assay [7], this compound displayed an IC50 of 403 nM.
In the case of `COCCn1ccc(-c2nn3c(COc4ccnc5cc(OC)ccc45)nnc3s2)c1`, the Activity turned out to be 46.1% in assay [2]; 73% in assay [3]; 78.6% in assay [4]; 71.1% in assay [5]; 89% in assay [6]. Besides, in assay [7], it took 327 nM to reach half-maximal inhibition (IC50).
For `COc1ccc2c(OCc3nnc4sc(-c5cccn5C)nn34)ccnc2c1`, the Activity in assay [2] is 14.5%; in assay [3], 28.1%; in assay [4], 86.3%; in assay [6], 7.4%.
Take `COc1ccc2c(OCc3nnc4sc(-c5ccc[nH]5)nn34)ccnc2c1`: the Activity was 72.4% in assay [2]; 76.8% in assay [3]; 83.7% in assay [4]; 79.3% in assay [5]; 80.5% in assay [6]. In assay [7], this compound came in with a half-maximal inhibitory concentration (IC50) of 149 nM.
With `CN(C)C(=O)COc1ccc(Cc2nnc3sc(-c4cnn(C)c4)nn23)cc1`, the IC50 in assay [1] is > 10000 nM.
With `COc1ccc2c(OCc3nnc4sc(-c5cccc(F)c5)nn34)ccnc2c1`, the Activity in assay [2] is given as 66.3%; in assay [3], 71.3%; in assay [4], 81.4%; in assay [5] it was 13.2%; in assay [6] it was 86.7%. In addition, 504 nM corresponded to half-maximal inhibition in assay [7] (IC50).
Consider `COc1ccc2c(OCc3nnc4sc(-c5cc6ccccc6n5C)nn34)ccnc2c1`, for which the Activity in assay [2] worked out at 67.7%; in assay [3], 74.1%; in assay [4], 87%; in assay [5], 60.8%; in assay [6], 91.6%. Further, half-maximal inhibition in assay [7] (IC50) was put at 313 nM.
For the compound `C[C@@H](Oc1cc(-c2cnn(C3CCNCC3)c2)cnc1N)c1c(Cl)ccc(F)c1Cl` [CRIZOTINIB], the Activity in assay [2] was determined as 80%; in assay [3], 77.7%; in assay [4], 94.4%; in assay [5] it was 82.6%; in assay [6] it was 93.1%. 39 nM corresponded to half-maximal inhibition in assay [7] (IC50).
For `COc1ccc2[nH]c(-c3nn4c(COc5ccnc6cc(OC)ccc56)nnc4s3)cc2c1`, the Activity in assay [2] is on record as 60%; in assay [3] it was 61.2%; in assay [4], 84%; in assay [5], 75.3%; in assay [6] it was 82.2%. Moreover, the IC50 in assay [7] amounted to 85.6 nM.
Turning to `COc1ccc2c(OCc3nnc4sc(-c5ccncc5)nn34)ccnc2c1`, the Activity in assay [2] is on record as 65.7%; in assay [3], 73%; in assay [4], 83.7%; in assay [5], 73.8%; in assay [6], 91.6%. The same compound yielded an IC50 in assay [7] of 289 nM.
On to `COc1ccc2c(OCc3nnc4sc(-c5ccc(F)cc5)nn34)ccnc2c1`, for which the Activity is 65.8% in assay [2]; 71% in assay [3]; 83.1% in assay [4]; 68.5% in assay [5]; 89.4% in assay [6]. The same compound returned an IC50 in assay [7] of 187 nM.
With `CNC(=O)COc1ccc(Cc2nnc3sc(-c4cnn(C)c4)nn23)cc1`, the concentration for half-maximal inhibition (IC50) in assay [1] was > 10000 nM.
For `O=C(Oc1ccc(Cc2nnc3sc(-c4cc5ccccc5[nH]4)nn23)cc1)c1cc2ccccc2[nH]1`, the IC50 in assay [1] is > 10000 nM.
Regarding `COc1ccc(-c2nn3c(COc4ccnc5cc(OC)ccc45)nnc3s2)cc1`, the Activity amounted to 74.5% in assay [2]; 72% in assay [3]; 85.2% in assay [4]; 76.4% in assay [5]; 89.1% in assay [6]. In addition, in assay [7], inhibition was half-maximal at 161 nM (IC50).
Take `COc1ccc2c(OCc3nnc4sc(-c5ccn(CC6CC6)c5)nn34)ccnc2c1`: the Activity is reported as 52.2% in assay [2]; 66.6% in assay [3]; 75.9% in assay [4]; 41.1% in assay [5]; 87.2% in assay [6]. Also, half-maximal inhibition in assay [7] (IC50) was put at 351 nM.
On to `COc1ccc2c(OCc3nnc4sc(-c5cc[nH]c5)nn34)ccnc2c1`, for which the Activity in assay [2] is given as 71.5%; in assay [3], 70.5%; in assay [4] it was 85.9%; in assay [5], 71.1%; in assay [6], 90.6%. The compound further had an IC50 in assay [7] of 353 nM.
For `Cn1cc(C(=O)Oc2ccc(Cc3nnc4sc(-c5cnn(C)c5)nn34)cc2)cn1`, the IC50 in assay [1] was > 10000 nM.
`COc1ccc2c(OCc3nnc4sc(-c5ccn(C6CCCC6)c5)nn34)ccnc2c1`: the Activity in assay [2] is listed as 42%; in assay [3], 47.6%; in assay [4], 72.1%; in assay [6], 41.3%.
As for `Cn1cc(-c2nn3c(Cc4ccc(OCCN5CCOCC5)cc4)nnc3s2)cn1`, in assay [1], the IC50 was > 10000 nM.
In the case of `COc1ccc2c(OCc3nnc4sc(-c5cc6cc(F)ccc6[nH]5)nn34)ccnc2c1`, the Activity in assay [2] is listed as 54.4%; in assay [3], 47.7%; in assay [4], 42.3%.
